One block for each molecule: values may come before it.
Experiments:
[1] = cis/trans conformation of the PRP17 Gly94-Pro95 bond by 1H-13C HSQC; assay type: physicochemical; conditions: 500 μM peptide in PBS (pH 7.4), 5 % v/v D2O, 750 MHz
[2] = target: T1, PPIL1 (Homo sapiens, UniProt Q9Y3C6); assay type: biochemical; conditions: catalytic concentrations of PPIL1 WT, 25 mM sodium phosphate, 100 mM NaCl, 1 mM dithiothreitol, 5% D2O, pH 7.0, 950 MHz; Figure S6I
T1 sequence (Q9Y3C6 1-166): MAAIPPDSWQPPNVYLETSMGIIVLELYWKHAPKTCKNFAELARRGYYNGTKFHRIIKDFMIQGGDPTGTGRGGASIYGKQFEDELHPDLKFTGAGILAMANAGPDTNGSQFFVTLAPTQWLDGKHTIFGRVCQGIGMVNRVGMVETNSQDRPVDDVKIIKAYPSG
Summary of the method: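 Substrate: uniformly 15N-labeled PRP17 peptide (residues 84–101), made as a His-SUMO fusion in BL21(DE3) in 15N minimal medium. Induction was 1 mM IPTG, 37 °C, 8 h. Ni-NTA, SUMO protease cleavage (30 °C, 6 h) and C18 reverse-phase HPLC followed, then lyophilisation. ZZ mixing times 120 (×2), 150, 200, 250 (×2), 350, 450, 600 and 750 ms on a TXO cryoprobe.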

[3] = target: T2, PPIL1 p.T107A, purified recombinant (human, UniProt Q9Y3C6 1-166, p.T107A); experiment: SPR
T2 sequence (looked up): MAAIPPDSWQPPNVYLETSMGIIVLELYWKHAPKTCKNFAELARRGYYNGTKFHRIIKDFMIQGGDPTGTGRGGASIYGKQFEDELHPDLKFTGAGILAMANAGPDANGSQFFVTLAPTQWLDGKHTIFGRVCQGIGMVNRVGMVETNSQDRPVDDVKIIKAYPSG

Molecule: Ac-FAPEFGPENPFRT-NH2
Gly94-Pro95 bond conformation [1]: present in both cis and trans conformations

proline isomerization by PPIL1 WT (ZZ exchange) [2]: This was also confirmed
Molecule: TYETMFAPEFGPENPFRT

binding result [3]: binds
B1: N-terminal GST tagged SKIP 59–129 (domain or fragment, UniProt Q13573 59-129, looked up)
chain: GDGGAFPEIHVAQYPLDMGRKKKMSNALAIQVDSEGKIKYDAIARQGQSKDKVIYSKYTDLVPKEVMNADD

Source: article PMC8800389 (Neuron, 2020)
